Experimental data: PubChem BioAssay AID651575 (The Scripps Research Institute Molecular Screening Center, 2012)

Test system: Huh-7.5 HCV J6/JFH-1 infection, RT-qPCR viral RNA, 48 h
Assay: HCV infectivity inhibition in Huh-7.5 cells, late-stage follow-up, counter-screen for HCV core dimerization inhibitor project, cell-based, RT-qPCR viral RNA, J6/JFH-1, powder samples (AID 651575)
Method in brief: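 Material: Huh-7.5 cells infected with HCV genotype 2a J6/JFH-1; also added: HCV 2a J6/JFH-1 virus added together with compound; dosing: 6 tenfold doses, top 100 µM; incubation: 24 h infection with compound, then 48 h compound; signal: Taqman real-time RT-qPCR of HCV RNA, Ct values; repeats: triplicates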

| SMILES | IC50 [nM] |
| --- | --- |
| Cc1ccc(Cc2c(C)nc3nc(SCC(=O)NCCN4CCOCC4)nn3c2C)cc1 | 312 |
| Cc1ccc(Cc2c(C)nc3nc(SCC(=O)NCCN4CCN(CCc5ccccc5)CC4)nn3c2C)cc1 | 294 |
| Cc1ccc(Cc2c(C)nc3nc(SCC(=O)NCCN4CCCN(S(C)(=O)=O)CC4)nn3c2C)cc1 | 1240 |
| Cc1ccc(Cc2c(CCc3ccccc3)nc3nc(SC(Cc4ccccc4)C(=O)NCCN4CCOCC4)nn3c2C)cc1 (centres undefined) | 286 |
| Cc1ccc(Cc2c(C)nc3nc(SCC(=O)NCCN4CCCN(S(=O)(=O)c5ccccc5)CC4)nn3c2C)cc1 | 665 |
| Cc1ccc(Cc2c(C)nc3nc(SCC(=O)NCCN4CCCN(S(=O)(=O)c5ccc(C)cc5)CC4)nn3c2C)cc1 | 4 |
| Cc1ccc(Cc2c(C)nc3nc(SCC(=O)NCCN4CCNCC4)nn3c2C)cc1 | 2 |
| Cc1ccc(Cc2c(C)nc3nc(SCC(=O)NCCN4CCCCCC4)nn3c2C)cc1 | 191 |
| Cc1ccc(Cc2c(C)nc3nc(SCC(=O)NCCN4CCN(Cc5ccc(F)cc5)CC4)nn3c2C)cc1 | 32 |
